Assay results from ChEMBL document CHEMBL1124823, “Antimitotic agents: synthesis of imidazo[4,5-c]pyridin-6-ylcarbamates and imidazo[4,5-b]pyridin-5-ylcarbamates” (J Med Chem, 1990).

Tests used:
[1] = test system: L1210; test: Concentration that causes a mitotic index (number of cells in mitosis divided by total cells) of cultured lymphoid leukemia L1210 cells.; assay type: functional, Mus musculus
Procedure, shortened: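 Cultured lymphoid leukemia L1210 cells were exposed to agent for 12 h. Mitotic index was taken as the number of cells in mitosis divided by total cells. The value is the micromolar concentration giving a mitotic index of 0.5.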

[2] = test system: Mus musculus; test: Increase in life span (ILS) in mice implanted intraperitoneally with lymphocytic leukemia P388 cells at a nontoxic dose of 200 mg/kg; assay type: functional; conditions: P388, ip, route intraperitoneal
[3] = test system: L1210; test: The compound was tested for cell growth inhibitory activity against lymphoid leukemia L1210 cell line.; assay type: functional, cell-based; conditions: Mus musculus
Procedure, shortened: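 Cultured lymphoid leukemia L1210 cells were grown with agent for 48 h. The value is the micromolar concentration that inhibits proliferation to 50% of control growth.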

[4] = test system: Mus musculus; test: Increase in life span (ILS) in mice implanted intraperitoneally with lymphocytic leukemia P388 cells at a nontoxic dose of 200 mg/kg; toxic dose by weight loss when repeated; assay type: functional; conditions: P388, ip, route intraperitoneal
[5] = test system: Mus musculus; test: Increase in life span (ILS) in mice implanted intraperitoneally with lymphocytic leukemia P388 cells at a nontoxic dose of 100 mg/kg; toxic dose by weight loss when repeated; assay type: functional; conditions: P388, ip, route intraperitoneal
[6] = test system: Mus musculus; test: Increase in life span (ILS) in mice implanted intraperitoneally with lymphocytic leukemia P388 cells at a nontoxic dose of 100 mg/kg; assay type: functional; conditions: P388, ip, route intraperitoneal
[7] = test system: Mus musculus; test: Increase in life span (ILS) in mice implanted intraperitoneally with lymphocytic leukemia P388 cells at a nontoxic dose of 2 mg/kg; assay type: functional; conditions: P388, ip, route intraperitoneal
[8] = test system: Mus musculus; test: Increase in life span (ILS) in mice implanted intraperitoneally with lymphocytic leukemia P388 cells at a nontoxic dose of 50 mg/kg; assay type: functional; conditions: P388, ip, route intraperitoneal

Row | SMILES | MI0.5 [1] [µM] | IC50 [3] [nM] | other results
1 | CCOC(=O)Nc1cc2[nH]c(-c3ccccc3)nc2c(N)n1 | 8 | 900 | ILS at 200 mg/kg [2]: 0%
2 | CCOC(=O)Nc1cc2c(nc(S)n2/N=C/c2ccccc2)c(N)n1 | 11 | 470 | ILS at 200 mg/kg [2]: 6%
3 | CCOC(=O)Nc1cc2c(nc(SCc3ccccc3)n2N)c(N)n1 | 1.6 | 600 | ILS at 200 mg/kg [4]: 39%
4 | CCOC(=O)Nc1cc(N(C)/N=C/c2ccccc2)c2nc[nH]c2n1 |  | 3100 | 
5 | CCOC(=O)Nc1cc2c(ncn2/N=C/c2ccccc2)c(N)n1 | 0.61 | 150 | ILS at 100 mg/kg [5]: 39%
6 | CCOC(=O)Nc1cc2c(nc(SCc3ccccc3)n2/N=C/c2ccccc2)c(N)n1 |  | 50000 | 
7 | CCOC(=O)Nc1cc2c(nc(SCc3ccc4c(c3)OCO4)n2N)c(N)n1 |  | 170 | ILS at 100 mg/kg [6]: 25%
8 | CCOC(=O)Nc1cc2c(c(N)n1)N=C(c1ccccc1)CN2 | 0.0028 |  | ILS at 2 mg/kg [7]: 51%
9 | CCOC(=O)Nc1cc(N/N=C/c2ccccc2)c2[nH]c(SCc3ccccc3)nc2n1 |  | 46000 | 
10 | CCOC(=O)Nc1cc(N/N=C/c2ccccc2)c2[nH]cnc2n1 | 0.94 | 250 | ILS at 100 mg/kg [5]: 46%
11 | CCOC(=O)Nc1cc2c(nc(S)n2N)c(N)n1 |  | > 30000 | 
12 | CCOC(=O)Nc1cc2c(nc(SCc3ccc(OC)cc3)n2N)c(N)n1 |  | 60 | ILS at 100 mg/kg [6]: 24%
13 | CCOC(=O)Nc1cc(N/N=C/c2ccccc2)c2[nH]c(S)nc2n1 | 5.5 | 1500 | ILS at 200 mg/kg [2]: 10%
14 | CCOC(=O)Nc1cc(N/N=C/c2ccccc2)c(N)c(N)n1 | 15 | 4600 | ILS at 50 mg/kg [8]: 4%
